Experimental data published in ChEMBL document CHEMBL3580574, “Design, Synthesis, and Biological Evaluation of Hexacyclic Tetracyclines as Potent, Broad Spectrum Antibacterial Agents” (J Med Chem, 2015).
Values after ≈ are worked out from the molar mass of the structure shown.

How the values were obtained:
Pseudomonas aeruginosa [1] = test: Antibacterial activity against Pseudomonas aeruginosa 1145 infected in immunocompetent BALB/c mouse lung infection model assessed as log reduction in colony forming units at 40 mg/kg, iv bid administered at 2 hrs and 12 hrs post-infection measured 24 hrs post-drug treatment; format: functional
Method in brief: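 Female BALB/c mice (18−20 g) received intranasal inoculum under light anesthesia. IV treatment at 2 and 12 h postinfection, six mice per group per dose. An untreated group was harvested at 2 h. Lungs were taken 24 h after treatment start, weighed, homogenized, diluted and plated on MacConkey medium overnight at 37 °C, 5% CO2. Read-out: CFU per gram lung.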

Pseudomonas aeruginosa [2] = test: Antibacterial activity against Pseudomonas aeruginosa 1145 assessed as bacterial growth inhibition by susceptibility testing assay; format: functional
Method in brief: (§1)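 Broth microdilution MIC per CLSI in 96-well plates; compound stocks prepared and serially diluted in sterile deionized water; cation-adjusted Mueller Hinton broth prepared fresh and held at 4 °C before testing, supplemented with lysed horse blood as appropriate; runs accepted when comparator antibiotics fell within QC ranges for appropriate ATCC quality control strains.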

Pseudomonas aeruginosa [3] = test: Antibacterial activity against Pseudomonas aeruginosa 694 infected in immunocompetent CD-1 mouse thigh infection model assessed as log reduction in colony forming units at 5 mg/kg, iv administered twice daily at 2 hrs and 12 hrs post-infection measured 24 hrs post-drug treatment (reference value: 1.8 log10CFU); format: functional
Method in brief: (§2)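 Thigh model: inoculum given intramuscularly into the right thigh on day 0. IV dosing with vehicle, test agent or comparator at 2 and 12 h postinfection. Untreated groups were harvested at 2 and 24 h. Thigh muscle was collected at 24 h postinfection, homogenized in PBS pH 7.4, diluted and plated on Brain Heart Infusion agar + 0.5% charcoal. Read-out: CFU per gram thigh.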

Pseudomonas aeruginosa [4] = test: Antibacterial activity against Pseudomonas aeruginosa 694 infected in iv dosed immunocompetent CD-1 mouse thigh infection model assessed as reduction in colony forming units administered twice daily at 2 hrs and 12 hrs post-infection measured 24 hrs post-drug treatment; format: functional, organism-based; method in brief: as §2
Staphylococcus aureus [5] = test: Antibacterial activity against Staphylococcus aureus 101 ATCC 29213 assessed as bacterial growth inhibition by susceptibility testing assay; format: functional
Method in brief: (§3)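 Broth microdilution MIC per CLSI in cation-adjusted Mueller Hinton broth, made fresh and held at 4 °C before testing. Medium supplemented with lysed horse blood where appropriate. Compound stocks prepared and serially diluted in sterile deionized water. Runs were accepted against QC ranges for comparator antibiotics and ATCC QC strains.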

Escherichia coli [6] = test: Antibacterial activity against tet(A) tetracycline-resistant Escherichia coli 155 assessed as bacterial growth inhibition by susceptibility testing assay; format: functional; method in brief: as §1
Enterococcus faecalis = test: Antibacterial activity against tet(M) tetracycline-resistant Enterococcus faecalis 327 assessed as bacterial growth inhibition by susceptibility testing assay; format: functional; method in brief: as §1
Burkholderia cenocepacia = test: Antibacterial activity against Burkholderia cenocepacia 240 assessed as bacterial growth inhibition by susceptibility testing assay; format: functional
Method in brief: (§4)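 Medium supplemented with lysed horse blood where appropriate. Compound stocks prepared and serially diluted in sterile deionized water. Runs were accepted against QC ranges for comparator antibiotics and ATCC QC strains.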

Klebsiella pneumoniae = test: Antibacterial activity against Klebsiella pneumoniae 457 harboring CTX-M-15 gene assessed as bacterial growth inhibition by susceptibility testing assay; format: functional; method in brief: as §1
Pseudomonas aeruginosa [7] = test: Ratio of tetracycline IC50 to compound IC50 for antitranslational activity in Pseudomonas aeruginosa 555 BAA-47 by in vitro coupled transcription/translation assay; format: functional
Pseudomonas aeruginosa [8] = test: Antitranslational activity in Pseudomonas aeruginosa 555 BAA-47 assessed as ribosomal inhibition by in vitro coupled transcription/translation assay; format: functional
Method in brief: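 P. aeruginosa coupled transcription/translation reactions with a luciferase reporter, run 60 min at 37 °C. Reactions were stopped on ice for 5 min, then luciferase substrate was added and luminescence read. Percent luminescence was plotted against inhibitor concentration, and 50% inhibition versus untreated controls was taken as the IC50.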

Staphylococcus aureus [9] = test: Antibacterial activity against tet(K) tetracycline-resistant Staphylococcus aureus 158 assessed as bacterial growth inhibition by susceptibility testing assay; format: functional
Proteus mirabilis = test: Antibacterial activity against Proteus mirabilis 385 assessed as bacterial growth inhibition by susceptibility testing assay; format: functional; method in brief: as §3
Pseudomonas aeruginosa [10] = test: Antibacterial activity against Pseudomonas aeruginosa 694 assessed as bacterial growth inhibition by susceptibility testing assay; format: functional; method in brief: as §3
Staphylococcus aureus [11] = test: Antibacterial activity against methicillin-resistant, tet(M) tetracycline-resistant Staphylococcus aureus 161 assessed as bacterial growth inhibition by susceptibility testing assay; format: functional; method in brief: as §1
Escherichia coli [12] = test: Antibacterial activity against Escherichia coli 107 ATCC 25922 assessed as bacterial growth inhibition by susceptibility testing assay; format: functional; method in brief: as §3
Enterococcus faecium = test: Antibacterial activity against tet(M) tetracycline-resistant Enterococcus faecium 404 assessed as bacterial growth inhibition by susceptibility testing assay; format: functional
[13] = test system: Stenotrophomonas maltophilia; test: Antibacterial activity against Stenotrophomonas maltophilia 256 assessed as bacterial growth inhibition by susceptibility testing assay; format: functional; method in brief: as §4
Pseudomonas aeruginosa [14] = test: Antibacterial activity against Pseudomonas aeruginosa 555 BAA-47 assessed as bacterial growth inhibition by susceptibility testing assay; format: functional; method in brief: as §3
Streptococcus pneumoniae = test: Antibacterial activity against tet(M) tetracycline-resistant Streptococcus pneumoniae 160 assessed as bacterial growth inhibition by susceptibility testing assay; format: functional
Enterobacter cloacae = test: Antibacterial activity against tet(A) tetracycline-resistant Enterobacter cloacae 603 assessed as bacterial growth inhibition by susceptibility testing assay; format: functional; method in brief: as §1
Acinetobacter baumannii = test: Antibacterial activity against tet(B) tetracycline-resistant Acinetobacter baumannii 250 assessed as bacterial growth inhibition by susceptibility testing assay; format: functional; method in brief: as §1
[15] = Staphylococcus aureus, 101 ATCC 29213, read-out: MIC
[16] = Escherichia coli, 155, read-out: MIC
[17] = Enterococcus faecalis, 327, read-out: MIC
[18] = Burkholderia cenocepacia, 240, read-out: MIC
[19] = Klebsiella pneumoniae, 457, read-out: MIC
[20] = Staphylococcus aureus, 158, read-out: MIC
[21] = Proteus mirabilis, 385, read-out: MIC
[22] = Staphylococcus aureus, 161, read-out: MIC
[23] = Escherichia coli, 107 ATCC 25922, read-out: MIC
[24] = Enterococcus faecium, 404, read-out: MIC
[25] = Stenotrophomonas maltophilia, 256, read-out: MIC
[26] = Pseudomonas aeruginosa, 555 BAA-47, read-out: MIC
[27] = Streptococcus pneumoniae, 160, read-out: MIC
[28] = Enterobacter cloacae, 603, read-out: MIC
[29] = Acinetobacter baumannii, 250, read-out: MIC

Structure (SMILES): NCC[C@H](O)C(=O)N[C@@H]1C[C@H](N)[C@@H](O[C@H]2O[C@H](CN)[C@@H](O)[C@H](O)[C@H]2O)[C@H](O)[C@H]1O[C@H]1O[C@H](CO)[C@@H](O)[C@H](N)[C@H]1O [AMIKACIN]
- log10CFU/g (Pseudomonas aeruginosa [1]): 2
- MIC (Pseudomonas aeruginosa [2]): 1 µg/mL (≈ 1.71 µM)

Structure (SMILES): C[C@@H](O)[C@H]1C(=O)N2C(C(=O)O)=C(S[C@@H]3CN[C@H](C(=O)N(C)C)C3)[C@H](C)[C@H]12 [MEROPENEM]
- log10CFU/g (Pseudomonas aeruginosa [1]): 2
- MIC (Pseudomonas aeruginosa [2]): 4 µg/mL (≈ 10.4 µM)

Structure (SMILES): C[C@H]1COc2c(N3CCN(C)CC3)c(F)cc3c(=O)c(C(=O)O)cn1c23.C[C@H]1COc2c(N3CCN(C)CC3)c(F)cc3c(=O)c(C(=O)O)cn1c23.O [LEVOFLOXACIN]
- log10CFU/g (Pseudomonas aeruginosa [3]): 4.5

Structure (SMILES): CN(C)[C@@H]1C(O)=C(C(N)=O)C(=O)[C@@]2(O)C(O)=C3C(=O)c4c(O)c5c(c(F)c4C[C@H]3C[C@@H]12)[C@@H]1[C@@H](CCN1C)CN5 (stereo in doubt; 10c) [listing 1 of 2 here]
- inhibition (Pseudomonas aeruginosa [4]): Dose-dependent effect

Structure (SMILES): CN(C)[C@@H]1C(O)=C(C(N)=O)C(=O)[C@@]2(O)C(O)=C3C(=O)c4c(O)c5c(c(F)c4C[C@H]3C[C@@H]12)[C@@H]1[C@@H](CCN1C)CN5 (stereo in doubt; 10c) [listing 2 of 2 here]
- MIC (Staphylococcus aureus [5]): 0.25 µg/mL (≈ 0.461 µM)
- MIC (Escherichia coli [6]): 0.5 µg/mL (≈ 0.922 µM)
- MIC (Enterococcus faecalis): 0.125 µg/mL (≈ 0.23 µM)
- MIC (Burkholderia cenocepacia): 8 µg/mL (≈ 14.7 µM)
- MIC (Klebsiella pneumoniae): 0.5 µg/mL (≈ 0.922 µM)
- Ratio IC50 (Pseudomonas aeruginosa [7]): 10
- IC50 (Pseudomonas aeruginosa [8]): 210 nM
- MIC (Staphylococcus aureus [9]): 0.0625 µg/mL (≈ 0.115 µM)
- log10CFU/g (Pseudomonas aeruginosa [1]): 4
- MIC (Proteus mirabilis): 0.5 µg/mL (≈ 0.922 µM)
- MIC (Pseudomonas aeruginosa [10]): 8 µg/mL (≈ 14.7 µM)
- MIC (Staphylococcus aureus [11]): 0.5 µg/mL (≈ 0.922 µM)
- MIC (Escherichia coli [12]): 0.0625 µg/mL (≈ 0.115 µM)
- MIC (Enterococcus faecium): 0.0625 µg/mL (≈ 0.115 µM)
- MIC (Pseudomonas aeruginosa [2]): 4 µg/mL (≈ 7.37 µM)
- MIC [13]: 1 µg/mL (≈ 1.84 µM)
- MIC (Pseudomonas aeruginosa [14]): 4 µg/mL (≈ 7.37 µM)
- MIC (Streptococcus pneumoniae): <=0.0156 ug ml-1
- MIC (Enterobacter cloacae): 0.5 µg/mL (≈ 0.922 µM)
- MIC (Acinetobacter baumannii): 2 µg/mL (≈ 3.69 µM)

Structure (SMILES): CCCN1CC[C@@]2(C)CNc3c(O)c4c(c(F)c3[C@@H]12)C[C@H]1C[C@H]2[C@H](N(C)C)C(O)=C(C(N)=O)C(=O)[C@@]2(O)C(O)=C1C4=O
- MIC (Staphylococcus aureus [5]; [15]): 0.5 µg/mL (≈ 0.855 µM)
- MIC (Escherichia coli [6]; [16]): 4 µg/mL (≈ 6.84 µM)
- MIC (Enterococcus faecalis; [17]): 8 µg/mL (≈ 13.7 µM)
- MIC (Burkholderia cenocepacia; [18]): > 32 µg/mL
- MIC (Klebsiella pneumoniae; [19]): 16 µg/mL (≈ 27.4 µM)
- MIC (Staphylococcus aureus [9]; [20]): 0.125 µg/mL (≈ 0.214 µM)
- MIC (Proteus mirabilis; [21]): 32 µg/mL (≈ 54.7 µM)
- MIC (Staphylococcus aureus [11]; [22]): 8 µg/mL (≈ 13.7 µM)
- MIC (Escherichia coli [12]; [23]): 1 µg/mL (≈ 1.71 µM)
- MIC (Enterococcus faecium; [24]): 4 µg/mL (≈ 6.84 µM)
- MIC [13, 25]: 4 µg/mL (≈ 6.84 µM)
- MIC (Pseudomonas aeruginosa [14]; [26]): > 32 µg/mL
- MIC (Streptococcus pneumoniae; [27]): 0.5 µg/mL (≈ 0.855 µM)
- MIC (Enterobacter cloacae; [28]): 16 µg/mL (≈ 27.4 µM)
- MIC (Acinetobacter baumannii; [29]): 16 µg/mL (≈ 27.4 µM)

Structure (SMILES): CN(C)[C@@H]1C(O)=C(C(N)=O)C(=O)[C@@]2(O)C(O)=C3C(=O)c4c(O)c5c(c(F)c4C[C@H]3C[C@@H]12)[C@@H]1[C@@H](CCN1C)CN5 (stereo in doubt; 10b)
- MIC (Staphylococcus aureus [5]; [15]): 0.5 µg/mL (≈ 0.922 µM)
- MIC (Escherichia coli [6]; [16]): 1 µg/mL (≈ 1.84 µM)
- MIC (Enterococcus faecalis): 4 µg/mL (≈ 7.37 µM)
- MIC (Burkholderia cenocepacia): 32 µg/mL (≈ 59 µM)
- MIC (Klebsiella pneumoniae; [19]): 1 µg/mL (≈ 1.84 µM)
- MIC (Staphylococcus aureus [9]; [20]): 0.125 µg/mL (≈ 0.23 µM)
- MIC (Proteus mirabilis): 2 µg/mL (≈ 3.69 µM)
- MIC (Staphylococcus aureus [11]): 4 µg/mL (≈ 7.37 µM)
- MIC (Escherichia coli [12]): 0.25 µg/mL (≈ 0.461 µM)
- MIC (Enterococcus faecium): 1 µg/mL (≈ 1.84 µM)
- MIC [13]: 4 µg/mL (≈ 7.37 µM)
- MIC (Pseudomonas aeruginosa [14]; [26]): 8 µg/mL (≈ 14.7 µM)
- MIC (Streptococcus pneumoniae): 0.125 µg/mL (≈ 0.23 µM)
- MIC (Enterobacter cloacae): 2 µg/mL (≈ 3.69 µM)
- MIC (Acinetobacter baumannii): 8 µg/mL (≈ 14.7 µM)

Structure (SMILES): CN(C)[C@@H]1C(O)=C(C(N)=O)C(=O)[C@@]2(O)C(O)=C3C(=O)c4c(O)c5c(c(OC(F)(F)F)c4C[C@H]3C[C@@H]12)[C@@H]1[C@H](CN5)CC2CCCN21 (stereo partly specified)
- MIC (Staphylococcus aureus [5]; [15]): 0.25 µg/mL (≈ 0.394 µM)
- MIC (Escherichia coli [6]; [16]): 0.25 µg/mL (≈ 0.394 µM)
- MIC (Enterococcus faecalis; [17]): 0.125 µg/mL (≈ 0.197 µM)
- MIC (Burkholderia cenocepacia; [18]): 32 µg/mL (≈ 50.4 µM)
- MIC (Klebsiella pneumoniae; [19]): 2 µg/mL (≈ 3.15 µM)
- MIC (Staphylococcus aureus [9]; [20]): 0.0625 µg/mL (≈ 0.0985 µM)
- MIC (Proteus mirabilis; [21]): 4 µg/mL (≈ 6.3 µM)
- MIC (Staphylococcus aureus [11]; [22]): 1 µg/mL (≈ 1.58 µM)
- MIC (Escherichia coli [12]; [23]): 0.0625 µg/mL (≈ 0.0985 µM)
- MIC (Enterococcus faecium; [24]): 0.0625 µg/mL (≈ 0.0985 µM)
- MIC [13, 25]: 4 µg/mL (≈ 6.3 µM)
- MIC (Pseudomonas aeruginosa [14]; [26]): 8 µg/mL (≈ 12.6 µM)
- MIC (Streptococcus pneumoniae; [27]): ≤ 0.0156 µg/mL
- MIC (Enterobacter cloacae; [28]): 4 µg/mL (≈ 6.3 µM)
- MIC (Acinetobacter baumannii; [29]): 16 µg/mL (≈ 25.2 µM)
